Measurements published in ChEMBL document CHEMBL4145529, “Design, synthesis and biological evaluation of hybrid nitroxide-based non-steroidal anti-inflammatory drugs” (Eur J Med Chem, 2018).
Blank lines part the entries; values can stand above or below the compound they belong to.

Columns and labels:
[1] = biological target: T1, Prostaglandin G/H synthase 2 (Homo sapiens) (UniProt P35354); assay: Inhibition of COX2-induced PGE2 production in human A549 cells assessed as PGE2 level at 30 uM by ELISA (reference value: 57 +/- 4 pg/ml); format: cell-based
T1 sequence (whole entry): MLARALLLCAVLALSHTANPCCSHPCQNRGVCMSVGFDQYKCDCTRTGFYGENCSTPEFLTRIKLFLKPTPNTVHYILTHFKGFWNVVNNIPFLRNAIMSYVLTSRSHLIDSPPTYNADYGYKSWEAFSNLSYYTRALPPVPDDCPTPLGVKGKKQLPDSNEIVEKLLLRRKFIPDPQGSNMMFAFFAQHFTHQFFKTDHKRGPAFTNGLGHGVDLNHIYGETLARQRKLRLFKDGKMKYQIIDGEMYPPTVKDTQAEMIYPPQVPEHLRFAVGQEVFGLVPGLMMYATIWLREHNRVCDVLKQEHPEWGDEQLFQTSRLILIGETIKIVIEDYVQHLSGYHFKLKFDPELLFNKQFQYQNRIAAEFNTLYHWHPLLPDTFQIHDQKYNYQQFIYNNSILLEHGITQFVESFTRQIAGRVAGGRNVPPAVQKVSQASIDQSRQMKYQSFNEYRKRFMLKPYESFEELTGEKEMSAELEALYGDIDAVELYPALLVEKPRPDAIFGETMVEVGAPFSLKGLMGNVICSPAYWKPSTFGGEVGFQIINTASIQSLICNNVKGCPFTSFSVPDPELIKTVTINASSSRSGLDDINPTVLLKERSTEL
How it was run: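 A549 NSCLC cells treated with compounds at 30 μM; prostaglandin E2 released via COX quantified by ELISA, reported as pg/mL; mean ± S.D. of 3 determinations each repeated in duplicate; Student's t-test for significance.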

[2] = biological target: T1, Prostaglandin G/H synthase 2 (Homo sapiens); assay: Inhibition of COX2-induced PGE2 production in human A549 cells assessed as PGE2 level at 4 uM by ELISA (reference value: 126 +/- 17 pg/ml); format: cell-based
How it was run: (§1)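 COX-derived PGE2 released by A549 cells, measured by ELISA in pg/mL. Test concentrations 4 or 90 μM; combination wells got aspirin + Tempol at 90 μM each. Mean ± S.D. of 3 determinations, each in duplicate; Student's t-test.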

[3] = system: 661W; assay: Antioxidant activity in mouse 661W cells assessed as inhibition of antimycin-induced mitochondrial ROS production at 50 uM by fluorescence assay relative to control; format: functional
[4] = system: 661W; assay: Antioxidant activity in mouse 661W cells assessed as inhibition of antimycin-induced mitochondrial ROS production at 100 uM by fluorescence assay relative to control; format: functional
[5] = system: 661W; assay: Antioxidant activity in mouse 661W cells assessed as inhibition of antimycin-induced mitochondrial ROS production at 10 uM by fluorescence assay relative to control; format: functional
[6] = system: NCI-H1299; assay: Growth inhibition of human NCI-H1299 cells assessed as cell growth at 90 uM in presence of tempol by MTT assay relative to control; format: functional; conditions: read-out: Activity
How it was run: (§2)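 NCI-H1299 human NSCLC cells; proliferation measured by MTT assay with compounds at 90 or 900 μM, tested alone or as aspirin plus Tempol combination; growth expressed as % of control; mean ± S.D. of 3 experiments each in duplicate; significance by Student's t-test.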

[7] = system: NCI-H1299; assay: Growth inhibition of human NCI-H1299 cells assessed as cell growth at 900 uM by MTT assay relative to control; format: functional; conditions: read-out: Activity
How it was run: (§3)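 NCI-H1299 cell growth by MTT assay, tested at 18–900 μM; combination wells got aspirin + Tempol at equal concentration. Given as % growth. Mean ± S.D. of 3 experiments, each run in duplicate; Student's t-test.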

[8] = system: NCI-H1299; assay: Growth inhibition of human NCI-H1299 cells assessed as cell growth at 900 uM in presence of tempol by MTT assay relative to control; format: functional; conditions: read-out: Activity; how it was run: as §2
[9] = system: NCI-H1299; assay: Growth inhibition of human NCI-H1299 cells assessed as cell growth at 90 uM by MTT assay relative to control; format: functional; conditions: read-out: Activity; how it was run: as §3
[10] = biological target: T1, Prostaglandin G/H synthase 2 (Homo sapiens); assay: Inhibition of COX2-induced PGE2 production in human A549 cells assessed as PGE2 level at 90 uM by ELISA; format: cell-based; how it was run: as §1
[11] = system: NCI-H1299; assay: Growth inhibition of human NCI-H1299 cells assessed as cell growth at 900 uM in presence of aspirin by MTT assay relative to control; format: functional; conditions: read-out: Activity; how it was run: as §3
[12] = system: A549; assay: Effect on basal ROS level in human A549 cells at 100 uM by DCFH-DA staining based fluorescence assay (reference value: 100 +/- 5%); format: cell-based; conditions: a549, 100 µM
[13] = biological target: T1, Prostaglandin G/H synthase 2 (Homo sapiens); assay: Inhibition of COX2-induced PGE2 production in human A549 cells assessed as PGE2 level at 90 uM in presence of aspirin by ELISA (reference value: 126 +/- 17 pg/ml); format: cell-based; how it was run: as §1
[14] = system: A549; assay: Anti-oxidant activity in human A549 cells assessed as inhibition of H2O2-induced ROS production by measuring ROS level at 100 uM by DCFH-DA staining based fluorescence assay (reference value: 194 +/- 13%); format: functional; set-up: scale not given: the % may be the effect or the level left
[15] = system: NCI-H1299; assay: Growth inhibition of human NCI-H1299 cells assessed as cell growth at 90 uM in presence of aspirin by MTT assay relative to control; format: functional; conditions: read-out: Activity; how it was run: as §3

SMILES: CC(=O)Oc1ccccc1C(=O)OC1CC(C)(C)N([O])C(C)(C)C1
- Activity [2]: 87 pg/mL
- Activity [1]: 31 pg/mL

SMILES: CC1(C)c2cc(O)c(C(=O)O)cc2C(C)(C)N1[O]
- Activity [1]: 50 pg/mL

SMILES: COc1ccc2c(c1)c(CC(=O)Nc1ccc3c(c1)C(C)(C)N([O])C3(C)C)c(C)n2C(=O)c1ccc(Cl)cc1
- inhibition [3]: 82.3%
- inhibition [4]: 88.4%
- inhibition [5]: 97.6%
- Activity [1]: 58 pg/mL

SMILES: CC(=O)Oc1ccccc1C(=O)O [ASPIRIN]
- growth at 90 µM [6]: 102%
- growth at 900 µM [7]: 49%
- growth at 900 µM [8]: 53%
- growth at 90 µM [9]: 103%
- Activity [10]: 79 pg/mL

SMILES: CC1=C[C@H](O)CC(C)(C)[C@H]1/C=C/C(C)=C/C=C/C(C)=C/C=C/C=C(C)/C=C/C=C(C)/C=C/C1=C(C)C[C@@H](O)CC1(C)C [LUTEIN]
- inhibition at 10 µM [5]: 89.7%

SMILES: CC1(C)CC(O)CC(C)(C)N1[O] [TEMPOL]
- growth at 900 µM [11]: 53%
- Activity [12]: 103%
- growth at 900 µM [7]: 98%
- Activity [13]: 75 pg/mL
- Activity [14]: 155%
- growth at 90 µM [15]: 102%
- growth at 90 µM [9]: 100%
- Activity [10]: 105 pg/mL

Continued, values first:

- Activity [1]: 52 pg/mL
SMILES: CC(=O)Oc1cc2c(cc1C(=O)O)C(C)(C)N([O])C2(C)C

- Activity [2]: 99 pg/mL
- Activity [1]: 54 pg/mL
SMILES: CC(=O)Oc1ccccc1C(=O)NC1CC(C)(C)N([O])C(C)(C)C1

- Activity [1]: 45 pg/mL
SMILES: CC(=O)Oc1ccccc1C(=O)Nc1ccc2c(c1)C(C)(C)N([O])C2(C)C

- Activity [1]: 34 pg/mL
SMILES: CC1(C)CC(C(=O)Oc2ccccc2C(=O)O)C(C)(C)N1[O] (configuration not stated)

- Activity [1]: 23 pg/mL
SMILES: CC1(C)CC(C(=O)Oc2ccccc2C(=O)OCc2ccccc2)CC(C)(C)N1[O]
